Compound activity deposited in PubChem BioAssay by several laboratories.
DAX1 inh-1: blocks DAX1 repression of SF-1 activated StAR promoter | HEK293T StAR-luciferase reporter, SF-1/DAX-1 repression relief | inhibition, % at 6.8 µM | 370,000 tested, 1.1% active;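 active means inhibition above the mean over all tested compounds plus 3 SD, cut at about 3.6% in these data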;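 further: 0% = DAX-1 cells with DMSO and 100% = cells lacking DAX-1 with DMSO; higher inhibition means more luminescence from relief of DAX-1 repression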
NR2E3 ag-1: agonists of human nuclear receptor NR2E3; Q9Y5X4; GST-NR2E3/biotin-RetCOR TR-FRET, 1536-well; inhibition of corepressor binding, % at 4.78 µM; 320,000 tested, 0.12% active;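 active means percent inhibition above the cutoff of mean plus 3 SD of all tested compounds, set per screening campaign, cut at about 20% in these data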;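 further: 0% = DMSO wells and 100% = biotin wells as full block of FRET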
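Test system: GST-NR2E3 and biotin-RetCOR proteins | Quantity: 1.35 nM GST-tagged NR2E3 final | Medium: Tris pH 7.5 | Also added: 7 nM biotin-RetCOR | Dosing: Compound at 4.8 µM, single dose | Timing: 5 h at 4 °C | Detection: Time-resolved FRET | Read-out basis: Percent inhibition | Benchmarks: Biotin wells as high control, 0.6% DMSO wells as low control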
NR2E3 ag-2: activates human NR2E3 receptor | CHO-S Gal4-NCOR/VP16-NR2E3 two-hybrid, luciferase | inhibition of corepressor binding, % at 3.98 µM | 360,000 tested, 0.35% active | AID 602229;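 active means inhibition above the mean of all tested compounds plus 3 SD, cut at about 70% in these data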;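 further: 0% = DMSO with NR2E3 transfected cells and 100% = cells lacking NR2E3 construct; higher means lower luciferase signal from less NR2E3 corepressor binding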
DAX1 inh-2: inhibitors of human orphan nuclear receptor DAX1 (NR0B1); P51843; HEK293 Gal4-DAX1 luciferase reporter, luminescence; inhibition, % at 6.75 µM; 340,000 tested, 0.99% active; AID 504766;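 active means inhibition above the mean over all tested compounds plus 3 SD, cut at about 4.2% in these data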;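 further: 0% = DAX1-transfected cells with DMSO and 100% = empty-vector control cells with DMSO; inhibition shows as a rise in luminescence from relieved DAX1 repression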
Target sequence (P51843 207-470 limits assumed): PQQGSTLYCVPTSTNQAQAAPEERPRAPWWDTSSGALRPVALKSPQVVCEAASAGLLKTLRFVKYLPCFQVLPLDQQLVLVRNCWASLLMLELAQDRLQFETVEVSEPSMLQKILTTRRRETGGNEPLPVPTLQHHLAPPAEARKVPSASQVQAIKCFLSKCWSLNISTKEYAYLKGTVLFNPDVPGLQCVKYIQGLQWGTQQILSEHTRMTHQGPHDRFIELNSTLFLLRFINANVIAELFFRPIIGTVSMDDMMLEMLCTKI
SMARCA2 activ: increases SMARCA2 function in MMTV reporter cells. activation, % at 9.1 µM. 370,000 tested, 1% active. MG213 cells, MMTV-luciferase reporter, dexamethasone, overnight; in the data active means activation above about 7.8%;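 further: 0% = vehicle wells and 100% = reference activator wells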
GASC-1 inh: inhibitors of human GASC-1 (JMJD2C) demethylase; inhibition, % at 2.35 µM; 330,000 tested, 0.069% active; GST-JMJD2C(1-420) H3K9me3 demethylation, DELFIA europium;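 active means more than half of a compound's replicate wells show inhibition beyond 50%, single wells judged on their own value; inconclusive means some, but no more than half, of replicates pass 50% inhibition; inactive means no replicate passes 50% inhibition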;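 further: signal counts dimethyl H3K9 product captured on neutravidin plate; 0% = median of DMSO wells and 100% = 0.3 times that DMSO median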
Target sequence (Q9H3R0 1-420 limits assumed): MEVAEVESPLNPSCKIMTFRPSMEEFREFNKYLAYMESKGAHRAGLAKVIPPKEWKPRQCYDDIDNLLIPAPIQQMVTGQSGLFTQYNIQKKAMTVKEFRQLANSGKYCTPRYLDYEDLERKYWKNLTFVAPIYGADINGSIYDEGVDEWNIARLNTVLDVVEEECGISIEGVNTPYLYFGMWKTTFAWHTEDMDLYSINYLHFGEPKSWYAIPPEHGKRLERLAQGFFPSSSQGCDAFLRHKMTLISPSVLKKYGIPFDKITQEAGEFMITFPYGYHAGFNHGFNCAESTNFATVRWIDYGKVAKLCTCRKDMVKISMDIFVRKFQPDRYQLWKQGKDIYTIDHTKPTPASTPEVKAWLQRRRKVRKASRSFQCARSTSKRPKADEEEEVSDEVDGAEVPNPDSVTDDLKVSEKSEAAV
NR2E3 ag conf: NR2E3 agonism confirmed in two-hybrid assay | CHO-S mammalian two-hybrid NR2E3-NCOR, luciferase luminescence | 2,300 tested, 51% active | shares compounds with NR2E3 ag-2 | AID 624378 | inhibition, % at 3.98 µM;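 active means average inhibition above a cutoff equal to the mean inhibition of all tested compounds plus one SD, cut at about 70% in these data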;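 further: 0% = DMSO in NR2E3 cells and 100% = DMSO in cells lacking NR2E3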
VP16 counter: reduces GAL4-VP16 reporter signal in NR2E3 counterscreen | inhibition, % at 3.98 µM | 2,300 tested, 29% active | shares compounds with NR2E3 ag-2 | AID 624379 | CHO-S GAL4-VP16 luciferase reporter, luminescence;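 active means mean inhibition above a cutoff equal to the average over all tested compounds plus one standard deviation, cut at about 70% in these data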;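 further: luciferase from a UAS reporter driven by GAL4-VP16 transactivation; 0% = DMSO with VP16-transfected cells and 100% = DMSO with cells lacking VP16; higher means less reporter light so more repression of VP16 activity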
The depositor's hits bear a star; ? = inconclusive; . = no result shown. Most compounds without a hit are left out; they make up all but 3.2% or so of the library.

SMILES | DAX1 inh-1 | NR2E3 ag-1 | NR2E3 ag-2 | DAX1 inh-2 | SMARCA2 activ | GASC-1 inh | NR2E3 ag conf | VP16 counter
COc1ccc(/C=N/Nc2ncc(-c3ccccc3)cn2)c(OC)c1 | -0.2 | 2.1 | 12.1 | -0.8 | -0.7 | -9.7 | . | .
O=C(Nc1ccc(F)cc1)OCc1cn(Cc2cccc(F)c2)nn1 | 0.6 | . | . | . | -1.4 | . | . | .
COC(=O)C1=C(C)N(C)C(=NCc2ccc(C(F)(F)F)cc2)NC1c1ccc(Cl)cc1 (stereo not given) | 0.2 | . | . | . | 0.7 | . | . | .
COc1ccc(NS(=O)(=O)c2ccc(-c3coc(C)n3)cc2)cc1OC | -1.2 | 2.5 | 108.4* | -3.0 | -2.3 | -8.3 | 98.9* | 87.1*
CCN(CC)S(=O)(=O)c1cccc(C(=O)NCC2(N3CCOCC3)CCCCC2)c1 | -0.1 | . | 7.9 | -0.2 | 1.6 | . | . | .
CS(=O)(=O)c1ccc(C(=O)NCC2(N3CCCCC3)CCCCC2)cc1 | 2.7 | 4.3 | 13.4 | 1.9 | 0.8 | 2.6 | . | .
CCCCCCCCN1C(=O)[C@@H](CC(=O)N2CCN(C(=O)C3CC3)CC2)C[C@@]2(C(=O)OC)C1=C[C@H](C(C)C)O[C@@H]2C1CC1 | -0.6 | . | . | . | -1.0 | . | . | .
C=CCN1[C@@H](Cc2ccccc2)COc2cc(F)ccc2S1(=O)=O | -2.0 | . | . | . | 0.4 | . | . | .
O=C(NCc1ccccc1)OCCN1C(=O)CCC12CCC(c1ccccc1)CC2 (stereo not given) | -0.7 | . | . | . | -3.4 | . | . | .
NC(=S)NN=Cc1nccc2ccccc12 | -8.0 | . | 74.9* | -5.9 | -8.1 | . | 15.2 | -16.7
Cc1sc2ncnc(N3CCN(S(=O)(=O)c4ccc(F)cc4)CC3)c2c1C | 0.0 | 2.0 | 78.0* | -1.0 | 0.2 | 3.9 | 79.9* | 74.2*
COC(=O)[C@]12C[C@H](CC(=O)NCCC(C)C)C(=O)N(Cc3ccc(Cl)cc3Cl)C1=C[C@H](C(C)(C)C)O[C@@H]2C | -1.0 | . | . | . | -3.9 | . | . | .
N#C/C(=N/Nc1ccc(OC(F)(F)F)cc1)C(N)=S | -2.3 | -1.3 | 93.3* | -2.8 | -7.1 | -7.9 | 92.8* | 58.3
O=C(NCCc1c[nH]c2ccccc12)OCc1cn(Cc2cc(F)cc(F)c2)nn1 | 0.1 | . | . | . | -1.7 | . | . | .
CCn1c(Cl)c(C=O)s/c1=N\S(=O)(=O)c1ccccc1 | -1.4 | -2.9 | 53.4 | -6.7 | -12.4 | -10.2 | 24.4 | 15.3
COc1ccc(-c2noc(C3CCCN(C(=O)Nc4ccc5c(c4)OCO5)C3)n2)cc1 (stereo not given) | 0.4 | . | . | . | -2.6 | . | . | .
Cc1sc2ncnc(NCc3cccs3)c2c1C | -2.5 | 2.9 | 78.4* | -3.6 | -4.0 | 2.9 | 96.1* | 80.7*
COC(=O)C/C=C/[C@H](C)[C@@H](NC(=O)C(F)(F)F)c1ccccc1Br | -0.1 | . | . | . | -4.1 | . | . | .
O=[N+]([O-])c1cc(Cl)c(O)c2ncccc12 | -0.6 | . | 102.9* | 0.3 | -3.6 | . | 99.0* | 71.2*
CC(=O)OCCCN1C(=O)CCC12CCC(C)CC2 (stereo not given) | -0.6 | . | . | . | -3.3 | . | . | .
CC(C)(C)c1cccc(Cn2nnc3ccccc32)c1O | -1.5 | 0.7 | 62.1 | -1.9 | -1.9 | 5.1 | 55.0 | 66.0
C[C@@H]1O[C@H](C2CC2)Cc2[nH]c(=S)[nH]c(=O)c21 | 0.8 | . | -16.4 | . | -2.5 | . | . | .
Cn1c2ccccc2c(=O)c2ccc(C#Cc3ccccn3)cc21 | 0.3 | -69.0 | . | . | 2.2 | 6.4 | . | .
CC(C)CCCCCCCCCCCCC(=O)NCC(=O)NC1C(O)C(O)C(Nc2ncnc3nc[nH]c23)OC1C(O)CO (stereo not given) | . | . | 100.0* | -5.9 | . | . | 100.2* | 100.5*
COC(=O)[C@H](C(C)C)N(Cc1cn(Cc2ccccc2)nn1)S(=O)(=O)c1ccc(F)cc1Br | -0.1 | . | . | . | -3.7 | . | . | .
SMILES | DAX1 inh-1 | NR2E3 ag-1 | NR2E3 ag-2 | DAX1 inh-2 | SMARCA2 activ | GASC-1 inh | NR2E3 ag conf | VP16 counter
CC(Oc1ccccc1)C(=O)N=C1SC2CS(=O)(=O)CC2N1c1ccc(F)cc1 (stereo not given) | 0.8 | -0.2 | -8.8 | 0.3 | -0.9 | -16.1 | . | .
O=C(NC1CCCCC1)c1ccc([N+](=O)[O-])o1 | . | 4.3 | 9.9 | -2.1 | . | -11.2 | . | .
CC(=O)N(C)Cc1ccc(C(=O)CSc2nnc(C3CC3)n2C2CC2)cc1 | 1.5 | 1.6 | -5.1 | 0.3 | -2.6 | -1.6 | . | .
CC(C)(C)c1ccccc1NC(=O)C1=COCCO1 | 0.6 | -1.1 | -10.0 | 0.8 | 2.2 | 0.8 | . | .
c1coc(-c2nnc3n2N=C(c2ccc4c(c2)OCO4)CS3)c1 | -1.4 | . | . | . | -4.3 | . | . | .
COC(=O)C[C@@H]1CC[C@@H]2[C@@H](COc3ccc(NC(=O)Nc4ccccc4)cc3C(=O)N2C)O1 | -0.9 | . | . | . | -1.2 | . | . | .
COc1cc(OC)nc(-n2ncc(Br)c(Br)c2=O)n1 | -0.9 | -2.4 | 74.1* | -4.8 | -10.4 | 6.8 | 96.8* | 36.4
Cc1ccccc1-c1ccc(=O)n(CC(=O)Nc2ccc(C(=O)N3CCCC3)cc2)n1 | -0.3 | 1.1 | 11.7 | -0.2 | -2.2 | -16.8 | . | .
CCc1ccc(CNC(=O)c2cc3c(C)nc4ccccc4c3o2)cc1 | -3.8 | -3.6 | 93.6* | -1.6 | -7.7 | 16.8 | 95.2* | 86.5*
Cn1c(=O)c2[nH]c(COc3ccc(C(C)(C)C)cc3)nc2n(C)c1=O | . | 2.0 | 68.5 | -3.8 | . | -0.1 | 86.7* | 72.0*
O=c1[nH]c(Nc2ccccc2)cc2cc(Br)ccc12 | -0.5 | 18.2 | -73.3 | 0.4 | 0.3 | -6.6 | . | .
COc1cccc(CN(C)C(=O)c2cc(COc3ccc4ncccc4c3)on2)c1 | -3.1 | 1.0 | 78.9* | -3.4 | -5.8 | -9.6 | 96.6* | 87.7*
Cc1ccccc1CNC(=O)C1CCCN(c2ncccn2)C1 (stereo not given) | -0.2 | . | . | . | -2.9 | . | . | .
COC(=O)[C@]12C[C@H](CC(=O)N3CCN(C(=O)C4CC4)CC3)C(=O)N(Cc3ccco3)C1=C[C@H](C(C)(C)C)O[C@@H]2C | 0.8 | . | . | . | -2.4 | . | . | .
Cc1nc2ccc(S(=O)(=O)Nc3cccc(-c4nc5cccnc5s4)c3C)cc2s1 | -2.1 | 1.9 | 97.5* | -0.6 | -5.0 | 20.6 | 95.0* | 86.3*
CCCc1ccc(C(C)NC(=S)NC2CCCCC2)cc1 (stereo not given) | -3.6 | . | 50.9 | 0.6 | -0.2 | -2.4 | 41.8 | 51.0
Cc1ccc(S(=O)(=O)N2CCN(c3ncnc4sccc34)CC2)cc1 | -7.7 | -0.2 | 103.4* | -1.0 | -3.3 | 4.0 | 93.8* | 82.7*
O=C(NCc1ccc(C(F)(F)F)cc1)C1CC(c2ccc(C(F)(F)F)cc2)=NO1 (stereo not given) | -0.4 | 2.0 | 80.9* | 1.0 | -0.9 | 9.6 | 80.9* | 60.4
